Tests used:
[1] = Therapeutic index, ratio of IC50 for human H9 cells to EC50 for HIV1 3B; assay type: cell-based; conditions: read-out: TI
Summary of the method: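 Mock-infected H9 cells were run in parallel under the same conditions, and toxicity was measured by XTT. IC50 is the concentration toxic to 50% of the cells. TI = IC50/EC50, where EC50 is 50% suppression of HIV-1 IIIB replication measured by day-6 p24 antigen capture.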

[2] = target: Human immunodeficiency virus type 1 reverse transcriptase (Human immunodeficiency virus 1, UniProt Q72547); test: Inhibition of HIV1 DH012 reverse transcriptase by roche colorimetric assay
Summary of the method: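 HIV-1 DH012 RT activity was measured across a range of test-compound concentrations using a colorimetric RT kit run per the manufacturer's protocol; IC50 taken as the inhibitory concentration.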

[3] = test system: Human immunodeficiency virus 1; test: Antiviral activity against HIV1 IIIB infected in human H9 cells after 6 days by p24 antigen capture assay; conditions: Human immunodeficiency virus 1, H9, 144 h
[4] = test system: Human immunodeficiency virus 1; test: Antiviral activity against HIV1 3B infected in human H9 cells assessed as inhibition of viral replication at up to 100 ug/mL after 6 hrs by p24 antigen based assay; assay type: functional, organism-based; conditions: in the assay text read “after 6 days” for “after 6 hrs”
Summary of the method: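 H9 human T cells (3 × 10^5 cells/mL) infected with HIV-1 IIIB at 125 TCID50. Compounds dissolved in DMSO and screened at final 100, 20, 4 and 0.8 μg/mL, with further dilutions for actives. Medium was replaced on days 1 and 4 post-infection. On day 6 the supernatant p24 antigen was measured by capture assay. EC50 is the concentration suppressing replication by 50%.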

EC50 [4] | Compound | selectivity ratio [1] | IC50 [2] [nM] | EC50 [3] [nM]
– | Cc1cc(=O)oc2c3c(ccc12)O[C@@H](C)[C@H](OC(=O)[C@]12CC[C@](C)(C(=O)O1)C2(C)C)[C@@H]3OC(=O)[C@]12CC[C@](C)(C(=O)O1)C2(C)C | > 706 | 6700 | < 40
– | Cc1cc(=O)oc2c3c(ccc12)O[C@H](C)[C@@H](OC(=O)[C@]12CC[C@](C)(C(=O)O1)C2(C)C)[C@H]3OC(=O)[C@]12CC[C@](C)(C(=O)O1)C2(C)C | 17.8 | – | 2260
Not Active | Cc1cc(=O)oc2c3c(ccc12)O[C@H](C)[C@H](OC(=O)[C@]12CC[C@](C)(C(=O)O1)C2(C)C)[C@@H]3OC(=O)[C@]12CC[C@](C)(C(=O)O1)C2(C)C | – | – | –
– | Cc1cc(=O)oc2c3c(ccc12)S[C@@H](C)[C@@H](OC(=O)[C@]12CC[C@](C)(C(=O)O1)C2(C)C)[C@H]3OC(=O)[C@]12CC[C@](C)(C(=O)O1)C2(C)C | > 1000 | – | < 39
Not Active | Cc1cc(=O)oc2c3c(ccc12)S[C@H](C)[C@@H](OC(=O)[C@]12CC[C@](C)(C(=O)O1)C2(C)C)[C@H]3OC(=O)[C@]12CC[C@](C)(C(=O)O1)C2(C)C | – | – | –
– | Cc1cc(=O)oc2c3c(ccc12)S[C@H](C)[C@H](OC(=O)[C@]12CC[C@](C)(C(=O)O1)C2(C)C)[C@@H]3OC(=O)[C@]12CC[C@](C)(C(=O)O1)C2(C)C | 31.1 | – | 1260
Not Active | Cc1cc(=O)oc2c3c(ccc12)[S+]([O-])[C@@H](C)C(OC(=O)C12CCC(C)(C(=O)O1)C2(C)C)C3OC(=O)C12CCC(C)(C(=O)O1)C2(C)C (some centres undefined) | – | – | –
– | Cc1cc(=O)oc2c3c(ccc12)[S+]([O-])[C@H](C)[C@H](OC(=O)[C@]12CC[C@](C)(C(=O)O1)C2(C)C)[C@@H]3OC(=O)[C@]12CC[C@](C)(C(=O)O1)C2(C)C (some centres undefined) | 1.57 | – | 24400
– | Cc1cc(=O)oc2c3c(ccc12)S(=O)(=O)[C@@H](C)C(OC(=O)C12CCC(C)(C(=O)O1)C2(C)C)C3OC(=O)C12CCC(C)(C(=O)O1)C2(C)C (some centres undefined) | 11.1 | – | 3370
– | Cc1cc(=O)oc2c3c(ccc12)OC(C)(C)[C@H](OC(=O)[C@]12CC[C@](C)(C(=O)O1)C2(C)C)[C@@H]3OC(=O)[C@]12CC[C@](C)(C(=O)O1)C2(C)C | 301 | 10400 | 126
– | Cc1cc(=O)oc2c3c(ccc12)OC[C@H](OC(=O)[C@]12CC[C@](C)(C(=O)O1)C2(C)C)[C@@H]3OC(=O)[C@]12CC[C@](C)(C(=O)O1)C2(C)C | 2.54 | – | 16200
– | Cc1cc(=O)oc2c3c(ccc12)SC[C@H](OC(=O)[C@]12CC[C@](C)(C(=O)O1)C2(C)C)[C@@H]3OC(=O)[C@]12CC[C@](C)(C(=O)O1)C2(C)C | 40.6 | – | 990
– | Cc1cn([C@H]2C[C@H](N=[N+]=[N-])[C@@H](CO)O2)c(=O)[nH]c1=O [ZIDOVUDINE] | – | – | 10

Reference: ChEMBL document CHEMBL1250555, “Anti-AIDS agents 84. Synthesis and anti-human immunodeficiency virus (HIV) activity of 2'-monomethyl-4-methyl- and 1'-thia-4-methyl-(3'R,4'R)-3',4'-di-O-(S)-camphanoyl-(+)-cis-khellactone (DCK) analogs” (Bioorg Med Chem, 2010)
